In ChEMBL document CHEMBL5260830, “Breakthroughs in neuroactive steroid drug discovery” (Bioorg Med Chem Lett, 2018):

What was measured:
[1] = target: GABA-A receptor; anion channel; assay: Displacement of [35S]-TBPS from rat synaptosomes GABAA receptor incubated for 90 mins by liquid scintillation counting method; format: subcellular, Synaptosome
[2] = target: GABA-A receptor; anion channel (Homo sapiens) (UniProt P14867+P47870+P18507+P28472+P48169+Q99928+Q9UN88+P34903+O00591+O14764+Q8N1C3+P18505+P78334+P47869+P31644+Q16445); assay: Potentiation of NAS mediated GABA (unknown origin) tonic effect assessed as fold potentiation; format: protein-complex assay; settings: filed as activator
[3] = organism: Mus musculus; assay: Anticonvulsant activity in 6-Hz induced seizure mouse model assessed as protection against 6-Hz induced seizure; format: functional
How it was run: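 Tonic currents recorded from voltage-clamped ([…]) dentate gyrus granule cells of wild-type female mice. Value is fold potentiation of the mean normalized tonic response to 1 µM GABA, from four to eight cells per steroid and concentration. Anticonvulsant ED50 determined in the mouse 6-Hz psychomotor seizure model.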

[4] = target: GABA-A receptor; anion channel; assay: Displacement of [35S]-TBPS GABAA receptor in Wistar rat brain membrane incubated for 60 mins by competitive binding assay; format: cell membranes
[5] = target: Glutamate NMDA receptor; GRIN1/GRIN2B (Homo sapiens, UniProt Q05586+Q13224); assay: Inhibition of GluN1/GluN2B NMDA receptor (unknown origin) expressed in HEK293 cells; format: cell-based
How it was run: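 Potency measured in HEK293 cells transfected with rat GluN1 and GluN2B subunits.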

[6] = Permeability coefficient across apical to basolateral side in human Caco-2 cells assessed as drug recovery at pH 7.4; format: ADME, cell-based; settings: Caco-2, pH 7.4, read-out: Drug recovery
[7] = Permeability coefficient across apical to basolateral side in human Caco-2 cells at pH 7.4; format: ADME, cell-based; settings: Caco-2, pH 7.4, read-out: permeability

Glutamate NMDA receptor; GRIN1/GRIN2B, sequence (Q13224 whole entry, other chains not shown): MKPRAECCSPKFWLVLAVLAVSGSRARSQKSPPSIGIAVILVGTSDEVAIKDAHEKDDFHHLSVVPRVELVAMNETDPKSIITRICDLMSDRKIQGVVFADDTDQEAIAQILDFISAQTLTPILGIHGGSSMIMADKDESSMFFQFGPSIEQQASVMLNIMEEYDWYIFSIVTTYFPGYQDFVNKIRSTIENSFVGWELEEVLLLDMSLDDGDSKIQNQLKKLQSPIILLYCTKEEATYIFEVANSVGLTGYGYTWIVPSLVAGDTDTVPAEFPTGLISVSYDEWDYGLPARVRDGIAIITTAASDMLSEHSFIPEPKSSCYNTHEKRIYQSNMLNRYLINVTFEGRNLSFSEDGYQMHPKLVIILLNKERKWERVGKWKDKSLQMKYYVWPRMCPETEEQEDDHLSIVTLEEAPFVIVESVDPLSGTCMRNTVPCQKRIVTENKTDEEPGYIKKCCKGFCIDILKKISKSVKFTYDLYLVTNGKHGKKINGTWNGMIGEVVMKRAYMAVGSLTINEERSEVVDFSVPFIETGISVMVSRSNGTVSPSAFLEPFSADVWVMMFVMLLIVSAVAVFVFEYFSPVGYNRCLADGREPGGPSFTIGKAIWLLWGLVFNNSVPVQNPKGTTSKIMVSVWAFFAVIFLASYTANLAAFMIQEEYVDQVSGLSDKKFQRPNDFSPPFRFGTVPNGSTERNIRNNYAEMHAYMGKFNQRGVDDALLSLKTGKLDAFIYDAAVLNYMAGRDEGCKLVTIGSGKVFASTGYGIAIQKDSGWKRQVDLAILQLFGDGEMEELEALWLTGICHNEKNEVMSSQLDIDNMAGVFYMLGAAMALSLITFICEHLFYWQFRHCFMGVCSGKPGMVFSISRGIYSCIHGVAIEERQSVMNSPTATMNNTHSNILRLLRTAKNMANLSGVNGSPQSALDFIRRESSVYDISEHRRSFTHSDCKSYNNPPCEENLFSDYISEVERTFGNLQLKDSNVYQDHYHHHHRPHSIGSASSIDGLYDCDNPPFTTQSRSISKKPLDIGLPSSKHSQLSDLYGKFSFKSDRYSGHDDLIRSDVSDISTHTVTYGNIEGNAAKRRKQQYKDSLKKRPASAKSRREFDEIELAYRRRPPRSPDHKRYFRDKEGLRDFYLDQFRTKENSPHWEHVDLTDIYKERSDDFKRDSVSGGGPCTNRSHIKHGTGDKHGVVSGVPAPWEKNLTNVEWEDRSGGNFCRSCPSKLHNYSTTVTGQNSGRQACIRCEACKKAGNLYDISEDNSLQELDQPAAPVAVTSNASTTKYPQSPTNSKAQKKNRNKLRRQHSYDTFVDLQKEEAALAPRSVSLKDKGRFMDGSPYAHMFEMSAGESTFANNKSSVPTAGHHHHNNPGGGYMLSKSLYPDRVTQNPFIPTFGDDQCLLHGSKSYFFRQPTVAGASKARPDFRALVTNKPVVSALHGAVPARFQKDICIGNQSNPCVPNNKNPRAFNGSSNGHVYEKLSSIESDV

Q: For CC(=O)[C@H]1CC[C@H]2[C@@H]3C[C@H]4OC[C@@]5(CC[C@@H](O)CC45)[C@H]3CC[C@]12C (some centres not stated), which IC50 [1] is on record?
A: 141 nM

Q: Which IC50 [1] does the source give for CC(=O)[C@H]1CC[C@H]2[C@@H]3CC[C@H]4C[C@H](O)C[C@H]5O[C@H](C[C@]12C)[C@@H]3[C@]45C here?
A: 93 nM

Q: With CC(=O)[C@H]1CC[C@H]2[C@@H]3CC[C@@H]4C[C@H](O)CC[C@]4(C)[C@H]3CC[C@]12C [ELTANOLONE] as the molecule, how does the fold change (FC) [2] read?
A: 2.24

Q: And the ED50 [3]?
A: 7.7 mg/kg

Q: Which IC50 [1] does the source give for CC(=O)[C@H]1CC[C@H]2[C@@H]3CCC4=C[C@H](O)C[C@@H]5O[C@H](C[C@]12C)[C@@H]3[C@]45C here?
A: 72 nM

Q: Which IC50 [1] does the source give for CC(=O)[C@H]1CC[C@H]2[C@@H]3CC[C@@H]4C[C@H](O)C[C@@H]5O[C@H](C[C@]12C)[C@@H]3[C@]45C here?
A: 490 nM

Q: Which IC50 [4] does the source give for CC(=O)[C@H]1CC[C@H]2[C@@H]3CC[C@H]4C[C@@H]5O[C@@H]5C[C@]4(C)[C@H]3CC[C@]12C here?
A: 255 nM

Q: For CC(=O)[C@H]1CC[C@H]2[C@@H]3CC[C@H]4C[C@@H](O)CC[C@]4(C)[C@H]3CC[C@]12C [SEPRANOLONE], which fold change (FC) [2] is on record?
A: 0.76

Q: And the ED50 [3]?
A: > 100 mg/kg

Q: Which IC50 [5] does the source give for C[C@@]12CCC[C@H]1[C@@H]1CC[C@@H]3C[C@H](NC(=O)CC(=O)O)CC[C@]3(C)[C@H]1CC2 here?
A: 15400 nM

Q: With C[C@@]12CCC[C@H]1[C@@H]1CC[C@@H]3C[C@H](NC(=O)[C@@H](N)CC(=O)O)CC[C@]3(C)[C@H]1CC2 as the molecule, how does the recovery [6] read?
A: < 50%

Q: And the IC50 [5]?
A: 1000 nM

Q: And the Papp A→B [7]?
A: 0.22 ×10⁻⁶ cm/s

Q: With C[C@@]12CCC[C@H]1[C@@H]1CC[C@@H]3C[C@H](NC(=O)[C@@H](N)CCC(=O)O)CC[C@]3(C)[C@H]1CC2 as the molecule, how does the recovery [6] read?
A: < 50%

Q: And the IC50 [5]?
A: 1400 nM

Q: What about the Papp A→B [7] of the same molecule?
A: 0.22 ×10⁻⁶ cm/s

Q: Which fold change (FC) [2] does the source give for C[C@]12CC[C@@H](O)C[C@@H]1CC[C@@H]1[C@@H]2CC[C@]2(C)[C@@H](C(=O)CO)CC[C@@H]12 here?
A: 3.52

Q: What about the ED50 [3] of the same molecule?
A: 5 mg/kg

Q: For C[C@@]12CCC[C@H]1[C@@H]1CC[C@@H]3C[C@H](NC(=O)O)CC[C@]3(C)[C@H]1CC2, which IC50 [5] is on record?
A: 21700 nM

Q: For COCC(=O)[C@H]1CC[C@H]2[C@@H]3CC[C@H]4C[C@@H]5O[C@@H]5C[C@]4(C)[C@H]3CC[C@]12C, which IC50 [4] is on record?
A: 625 nM

Q: With CC(=O)[C@H]1CC[C@H]2[C@@H]3CC[C@H]4C[C@H](O)CC[C@]4(C)[C@H]3CC[C@]12C [BREXANOLONE] as the molecule, how does the fold change (FC) [2] read?
A: 4.36

Q: What about the IC50 [1] of the same molecule?
A: 86 nM

Q: And the ED50 [3]?
A: 4.2 mg/kg

Q: Which results are given for CC(=O)[C@H]1CC[C@H]2[C@@H]3CC[C@H]4C[C@H](O)CC[C@]4(C)[C@H]3C(=O)C[C@]12C [ALFAXALONE]?
A: fold change (FC) [2]: 1.98; ED50 [3]: 8.8 mg/kg

Q: With CC(=O)[C@H]1CC[C@H]2[C@@H]3CC[C@@H]4C[C@H](OC(=O)[C@@H](N)CCC(=O)O)CC[C@]4(C)[C@H]3CC[C@]12C as the molecule, how does the IC50 [5] read?
A: 51700 nM

Q: Which IC50 [4] does the source give for COCCC(CO)(CCOC)C(=O)[C@H]1CC[C@H]2[C@@H]3CC[C@H]4C[C@@H]5O[C@@H]5C[C@]4(C)[C@H]3CC[C@]12C here?
A: 5000 nM
